# Laboratory results reported in ChEMBL document CHEMBL4145448, “Broad activity of diphenyleneiodonium analogues against Mycobacterium tuberculosis, malaria parasites and bacterial pathogens” (Eur J Med Chem, 2018).
# Tests used:
# Plasmodium knowlesi [1] = assay: Growth inhibition of Plasmodium knowlesi YH1 after 50 hrs by ethidium bromide staining based flow cytometry; type: functional, organism-based; conditions: YH1, 50 h
# In short: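 P. knowlesi YH1 cultured in human O+ erythrocytes in RPMI-HEPES with 0.5% Albumax II under 1% O2/4% CO2. Ring-synchronised parasites set up at 1% parasitaemia and 1% haematocrit with compound. Cultured 50 h to late trophozoites of the next cycle. Stained 1 h with 10 µg/mL ethidium bromide and parasitaemia counted by flow cytometry.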
# Acinetobacter baumannii [2] = assay: Antibacterial activity against Acinetobacter baumannii ATCC 17978 after 18 hrs by broth microdilution method; type: functional; conditions: ATCC 17978, 18 h
# In short: (§1)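 Broth microdilution per CLSI in cation-adjusted Mueller-Hinton broth. 100 µL inoculum (~10^6 cfu/mL in CaMHB) mixed with 100 µL CaMHB containing compound, 0 to 128 µM. Incubated 18 h at 37 °C. MIC taken as the lowest concentration with no visible growth. Polymyxin B served as positive control. Isolates were stored at -80 °C in tryptone soy broth with 20% glycerol.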
# Acinetobacter baumannii [3] = assay: Antibacterial activity against Acinetobacter baumannii ATCC 19606 after 18 hrs by broth microdilution method; type: functional; conditions: ATCC 19606 = CIP 70.34 = JCM 6841, 18 h; in short: as §1
# Klebsiella pneumoniae [4] = assay: Antibacterial activity against Klebsiella pneumoniae ATCC 13883 after 18 hrs by broth microdilution method; type: functional; conditions: ATCC 13883, 18 h; in short: as §1
# Escherichia coli [5] = assay: Antibacterial activity against Escherichia coli N11281 after 18 hrs by broth microdilution method; type: functional; conditions: N11281, 18 h; in short: as §1
# Plasmodium falciparum [6] = assay: Growth inhibition of […] GFP-fused Plasmodium falciparum D10 after 90 hrs by ethidium bromide staining based flow cytometry; type: functional, organism-based; conditions: D10, 90 h
# In short: (§2)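 Parasites cultured in human O+ erythrocytes in RPMI-HEPES pH 7.4 with hypoxanthine, NaHCO3, gentamicin and 0.5% Albumax II under 1% O2/4% CO2 at 37 °C. Synchronised to rings with heparin plus sorbitol. Set up at 1% parasitaemia and 1% haematocrit with 10x compound added. Cultured 90 h to next-cycle trophozoites. Stained with 10 µg/mL ethidium bromide for 1 h, washed, parasitaemia counted by flow cytometry with GFP gating.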
# [7] = Cytotoxicity against human HepG2 cells after 24 hrs in presence of 1% FBS by resazurin dye based assay; type: cell-based
# In short: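 HepG2 cells seeded at 4000/well in DMEM with 1% FBS and allowed to attach for 24 h at 37 °C, 5% CO2. Compounds added from 300 to 0.14 µM in 3-fold steps and incubated 24 h. 10 µM resazurin added for 2 h, fluorescence read at ex/em 560/590. Percent viability computed relative to untreated and negative controls, duplicate wells.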
# Pseudomonas aeruginosa [8] = assay: Antibacterial activity against Pseudomonas aeruginosa isolate M146201 after 18 hrs by broth microdilution method; type: functional; conditions: isolate M146201, 18 h; in short: as §1
# Plasmodium falciparum [9] = assay: Growth inhibition of CQ-sensitive GFP-fused Plasmodium falciparum D10 after 90 hrs by ethidium bromide staining based flow cytometry; type: functional, organism-based; conditions: D10, 90 h; in short: as §2
# Klebsiella pneumoniae [10] = assay: Antibacterial activity against Klebsiella pneumoniae isolate 248-33-D after 18 hrs by broth microdilution method; type: functional; in short: as §1
# [11] = Selectivity index, ratio of CC50 for human HepG2 cells in presence of 1% FBS to IC50 for drug-resistant GFP-fused Plasmodium falciparum D10; type: toxicity; conditions: read-out: Ratio IC50
# [12] = Selectivity index, ratio of CC50 for human HepG2 cells in presence of 1% FBS to MIC for Pseudomonas aeruginosa isolate 18878B klon 1; type: toxicity; conditions: read-out: Selectivity Index
# In short: (§3)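 Selectivity index is CC50 (1% FBS) divided by MIC. […] They then got compound at 300 to 0.14 µM (3-fold steps) for 24 h at 37 °C, 5% CO2. Resazurin (10 µM, 2 h) was read at ex/em 560/590 in duplicate wells. For MIC, CLSI broth microdilution was run in CaMHB with ~10^6 cfu/mL inoculum and 0–128 µM compound.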
# Klebsiella pneumoniae [13] = assay: Antibacterial activity against Klebsiella pneumoniae isolate M320445 after 18 hrs by broth microdilution method; type: functional; conditions: isolate M320445, 18 h; in short: as §1
# Acinetobacter baumannii [14] = assay: Antibacterial activity against Acinetobacter baumannii ATCC 17978 col10 after 18 hrs by broth microdilution method; type: functional; conditions: ATCC 17978 col10, 18 h; in short: as §1
# [15] = Selectivity index, ratio of CC50 for human HepG2 cells in presence of 1% FBS to MIC for methicillin-resistant Staphylococcus aureus ATCC 43300; type: toxicity; conditions: read-out: Selectivity Index; in short: as §3
# [16] = system: Mycobacterium tuberculosis; assay: Antimycobacterial activity against Mycobacterium tuberculosis H37Rv ATCC 25618 after 7 days by resazurin dye based assay; type: functional; conditions: H37Rv ATCC 25618, 168 h
# In short: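 H37Rv grown at 37 °C in 7H9 with 10% ADC, 0.5% glycerol and 0.02% tyloxapol. Compounds serially diluted in water, 0 to 10 µM, in triplicate. Culture adjusted to OD600 0.001 and incubated 7 days at 37 °C. Resazurin (0.05% w/v) added for 4-24 h and fluorescence read at 590 nm. MIC is the lowest concentration giving complete growth inhibition versus untreated. Rifampicin served as control.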
# Escherichia coli [17] = assay: Antibacterial activity against Escherichia coli N2381 after 18 hrs by broth microdilution method; type: functional; conditions: N2381, 18 h; in short: as §1
# [18] = Selectivity index, ratio of CC50 for human HepG2 cells in presence of 1% FBS to MIC for Pseudomonas aeruginosa isolate 19147nm; type: toxicity; conditions: read-out: Selectivity Index; in short: as §3
# [19] = Selectivity index, ratio of CC50 for human HepG2 cells in presence of 1% FBS to IC50 for Plasmodium knowlesi YH1; type: toxicity; conditions: read-out: Ratio IC50
# Pseudomonas aeruginosa [20] = assay: Antibacterial activity against Pseudomonas aeruginosa QLD PSA 1 after 18 hrs by broth microdilution method; type: functional; conditions: QLD PSA 1, 18 h; in short: as §1
# [21] = Selectivity index, ratio of CC50 for human HepG2 cells in presence of 1% FBS to MIC for Klebsiella pneumoniae ATCC 13883; type: toxicity; conditions: read-out: Selectivity Index
# Pseudomonas aeruginosa [22] = assay: Antibacterial activity against Pseudomonas aeruginosa ATCC 27853 after 18 hrs by broth microdilution method; type: functional; conditions: ATCC 27853, 18 h; in short: as §1
# [23] = Selectivity index, ratio of CC50 for human HepG2 cells in presence of 1% FBS to MIC for Acinetobacter baumannii ATCC 19606 col10; type: toxicity; conditions: read-out: Selectivity Index
# Plasmodium knowlesi [24] = assay: microbe, parasite or virus in culture; conditions: YH1, 90 h
# Plasmodium falciparum [25] = assay: microbe, parasite or virus in culture; conditions: CS2, 90 h
# [26] = Stability in cation-adjusted Mueller-Hinton broth at 37 degC after 1 day by LC-MS analysis; type: physicochemical; conditions: 24 h
# In short: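 Compound was incubated under bacterial assay conditions: CaMHB, 37 °C, polypropylene microtitre wells. The species present were analysed by LCMS the next day.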
SMILES,IC50 (Plasmodium knowlesi [1]) [nM],MIC (Acinetobacter baumannii [2]) [µM],MIC (Acinetobacter baumannii [3]) [µM],MIC (Klebsiella pneumoniae [4]) [µM],MIC (Escherichia coli [5]) [µM],CC50 at 24 h [7] [nM],MIC (Pseudomonas aeruginosa [8]) [µM],IC50 (Plasmodium falciparum [9]) [nM],MIC (Klebsiella pneumoniae [10]) [µM],selectivity ratio [12],MIC (Klebsiella pneumoniae [13]) [µM],MIC (Acinetobacter baumannii [14]) [µM],selectivity ratio [15],MIC [16] [µM],MIC (Escherichia coli [17]) [µM],selectivity ratio [18],MIC (Pseudomonas aeruginosa [20]) [µM],selectivity ratio [21],MIC (Pseudomonas aeruginosa [22]) [µM],selectivity ratio [23],other results
N#Cc1ccc2c(c1)-c1ccccc1[I+]2,110,4.4,18,35,71,22300,8.8,40,71,2.5,71,2.2,20,0.29,71,5.1,18,0.63,71,10,IC50 (Plasmodium falciparum [6]): 90 nM; selectivity ratio [11]: 256; selectivity ratio [19]: 232
c1ccc2c(c1)[I+]c1ccccc1-2,–,2.3,9.3,37,37,29200,9.3,130,37,6.3,37,0.58,6.3,0.3,37,13,9.3,0.78,75,6.3,IC50 (Plasmodium knowlesi [24]): 740 nM; IC50 (Plasmodium falciparum [25]): 40 nM
Cc1ccc2c(c1)[I+]c1ccccc1-2.O=S(=O)([O-])C(F)(F)F,–,4.5,9.1,72,36,3600,36,230,72,0.81,36,1.1,0.81,0.57,72,0.81,> 72,0.05,72,0.81,Stability [26]: Stable
Fc1cccc2c1-c1ccccc1[I+]2,80,0.56,0.56,4.5,4.5,4600,1.1,50,9,< 16,9,< 0.28,2.1,0.29,1.1,< 16,4.5,1,2.2,8.2,IC50 (Plasmodium falciparum [6]): 80 nM; selectivity ratio [11]: 61; selectivity ratio [19]: 59
